Assay results as given in paper PMC4725056 (Nature chemistry, 2015).

Columns and labels:
Assay type in all cases: cell-based, human
H1299 cells [1] = experiment: Measurement of ROS production; details: pretreated with 1 mM or 3 mM NAC for one hour, followed by 5 μM DC_AC50 for 12 hours
lung cancer H1299 cells = experiment: Cell proliferation; details: DC_AC50 (10 μM)
[2] = system: p-AMPK and p-ACC1 in H1299 cells; experiment: AMPK and ACC1 phosphorylation; details: together with DC_AC50 (10 μM), 12 hours
H1299 cells [3] = experiment: Total cellular copper content by inductively coupled plasma mass spectrometry; details: copper chelator control
Outline: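 Total cellular copper in H1299 cells measured by inductively coupled plasma mass spectrometry after test-compound treatment; tetrathiomolybdate served as the copper-chelator control.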

H1299 cells [4] = experiment: Lipid biosynthesis; details: 10 μM compound C together with DC_AC50

| SMILES | rescue of DC_AC50-induced ROS increase (H1299 cells [1]) | rescue of cell-proliferation inhibition by DC_AC50 (lung cancer H1299 cells) | rescue of DC_AC50-induced AMPK and ACC1 phosphorylation [2] | decrease of the total cellular copper content (H1299 cells [3]) | rescue of lipid biosynthesis reduced by DC_AC50 (H1299 cells [4]) |
| --- | --- | --- | --- | --- | --- |
| CC(=O)N[C@@H](CS)C(=O)O [NAC, N-acetyl-L-cysteine] | rescued almost completely | partially rescued | failed to rescue |  |  |
| [SH-].[SH-].[S]=[Mo]=[S] [TM, tetrathiomolybdate] |  |  |  | ~40% |  |
| c1cc(-c2cnn3cc(-c4ccc(OCCN5CCCCC5)cc4)cnc23)ccn1 [compound C] |  | partially rescued | almost completely reversed |  | recovered |
